Screening data deposited in PubChem BioAssay by Sanford-Burnham Center for Chemical Genomics.
SENP6 block = SENP6 protease inhibition. Recombinant SENP6 catalytic domain, aminoluciferin luminescence. inhibition, % at 10 µM. hit rate 1.8% among 330,000. AID 2599;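 active means inhibition above about 50% at the single tested dose, limit read from the data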
SENP1 inh = inhibitors of human SENP1 SUMO protease catalytic domain. recombinant SENP1 catalytic domain, CyPet-SUMO1-YPet FRET cleavage. inhibition, % at 10 µM. hit rate 0.21% among 360,000. AID 624204;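 active means inhibition at least 30% at 10 µM, raw YFP signal under a set limit, fluorescence ratio 0.5 to 1.5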
Target sequence (Q9P0U3 419-644 limits assumed): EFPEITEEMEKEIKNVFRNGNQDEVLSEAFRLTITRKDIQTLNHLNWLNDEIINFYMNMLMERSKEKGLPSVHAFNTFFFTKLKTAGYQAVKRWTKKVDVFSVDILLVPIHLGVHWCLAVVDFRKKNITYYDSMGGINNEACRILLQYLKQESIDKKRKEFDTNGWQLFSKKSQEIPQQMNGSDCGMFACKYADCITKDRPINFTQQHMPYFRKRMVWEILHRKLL
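Material: hSENP1 catalytic domain, recombinant; medium: Tris pH 8 with BME, BSA, NP40 and catalase; compound: single concentration of 10 µM compound, 0.5% DMSO final; technique: FRET read of cyan and yellow fluorescence; timing: 50 min enzyme reaction, room temperature, light-protected; reagent: SFCypet-SUMO1-SFYpet substrate at 25 nM; control set: no-enzyme low, enzyme-DMSO high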
SENP8 block-1 = inhibitors of human SENP8 protease; hit rate 0.64% among 360,000; recombinant SENP8, Nedd8 substrate fluorescence; inhibition, % at 20 µM; Q96LD8; in the data active means inhibition mostly above about 40%, no sharp cut-off; inactive means mostly below about 27%
SENP7 inh = blocks the human protease SENP7; hit rate 1.5% among 330,000; recombinant SENP7, Z-RLRGG-aminoluciferin luminescence, 40 min; Q9BQF6; AID 434973; inhibition, % at 5 µM;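 active means inhibition above about 50% at the single test dose, limit read from the data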
CendR NRP1 mod = NRP-1/CendR interaction modulation. O14786. FAM-RPARPAR peptide binding to NRP-1, fluorescence polarization. inhibition, % at 25 µM. hit rate 0.85% among 360,000;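 active means inhibition or corrected inhibition above about 18%, plus a signal ratio from 0.5 to 1.5, limit read from the data, passing the limit was not always enough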
SENP8 block-2 = blocks the human protease SENP8 | Q96LD8 | purified SENP8, Z-RLRGG-aminoluciferin cleavage, luminescence | inhibition, % at 10 µM | hit rate 1.2% among 330,000 | AID 2540; in the data active means inhibition above about 50%
SENP8 confirm = confirmation of human SENP8 protease inhibitors. shares compounds with SENP7 inh. Recombinant SENP8, Z-RLRGG-aminoluciferin luminescence, 60 min. inhibition, % at 12.5 µM. hit rate 40% among 6,200. AID 488912;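 active means mean inhibition across replicates above about 50%, limit read from the data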
SENP6 conf = human SENP6 inhibition, confirmed. inhibition, % at 12.5 µM. hit rate 58% among 6,200. AID 488915. recombinant SENP6, Z-RLRGG-aminoluciferin luminescence. shares compounds with SENP7 inh
SENP7 confirm = confirmation of human SENP7 protease inhibitors; inhibition, % at 12.5 µM; hit rate 69% among 6,200; recombinant SENP7, Z-RLRGG-aminoluciferin luminescence, 40 min; shares compounds with SENP7 inh
Casp3 SENP sel = selectivity test for SENP inhibitors: human caspase-3 inhibition | shares compounds with SENP7 inh | hit rate 60% among 6,200 | inhibition, % at 12.5 µM | purified caspase-3, Z-DEVD-aminoluciferin luminescence, 60 min;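 active means mean inhibition above about 50%, limit read from the data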
Target sequence (P42574 28-227 limits assumed): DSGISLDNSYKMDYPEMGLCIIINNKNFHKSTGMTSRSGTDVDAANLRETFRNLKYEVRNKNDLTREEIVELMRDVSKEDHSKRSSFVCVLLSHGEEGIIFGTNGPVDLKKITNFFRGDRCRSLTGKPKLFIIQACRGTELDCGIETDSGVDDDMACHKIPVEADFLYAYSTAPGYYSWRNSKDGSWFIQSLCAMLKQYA
Luc interf = interferes with luciferase luminescence in SENP counter-screen; shares compounds with SENP7 inh; AID 488919; inhibition, % at 12.5 µM; Pre-incubated SENP8/Z-RLRGG-aminoluciferin, luciferase luminescence interference; hit rate 39% among 6,200;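 active means mean inhibition above about 50% when retested at one dose, limit read from the data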
Each line names hits and unclear results; the compound was inactive in the other large screens (follow-up assays come after a bar, where shown). Only some compounds are listed: those with a hit (about 3.3% of all), similar ones and a draw of the others.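 How the source made its calls, unless noted: active means mean inhibition above about 50% in the one-dose retest (limit read from the data); inactive means the rest.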

COc1ccccc1NC(=O)c1cc2ccccc2o1	SENP6 block 56.6 | SENP8 confirm inactive | SENP6 conf inactive | SENP7 confirm 78.4 | Casp3 SENP sel inactive | Luc interf 54.3
CC1=NN(c2nc(-c3ccc(C)cc3)cs2)C(=O)C1N=Nc1cccc(C)c1 (configuration not stated)	SENP6 block 68.6 | SENP8 confirm inactive | SENP6 conf inactive | SENP7 confirm inactive | Casp3 SENP sel inactive | Luc interf 51.6
O=C(Nc1ccccc1C(=O)O)c1cccc(C(=O)Nc2ccccc2C(=O)O)c1	SENP6 block 80.3, SENP8 block-2 71.3 | SENP8 confirm 87.1 | SENP6 conf 85.7 | SENP7 confirm 97.8 | Casp3 SENP sel 88.3 | Luc interf 69.9
CCN(CC)c1ccc(NC(=O)Nc2ccccc2)cc1	SENP6 block 83, SENP7 inh 65, SENP8 block-2 64 | SENP8 confirm inactive | SENP6 conf 71 | SENP7 confirm 88 | Casp3 SENP sel 76 | Luc interf 52
Cc1nc2cc(OC3(C)CCN(Cc4ccc(OC(F)(F)F)cc4)C3)ccc2s1 (configuration not stated)	none (no result: SENP6 block, SENP7 inh, SENP8 block-2)
Cc1ccc(-c2cc(C(=O)N3CCCC3)no2)cc1	SENP6 block 68, SENP8 block-2 62 | SENP8 confirm inactive | SENP6 conf inactive | SENP7 confirm 86 | Casp3 SENP sel 63 | Luc interf inactive
N/C(=N\OC(=O)c1ccccc1Cl)c1ccncc1	none
Cc1cn([C@H]2C[C@H](O)[C@@H](/C=C/C(=O)NCCN3CCOCC3)O2)c(=O)[nH]c1=O	none (no result: SENP6 block, SENP7 inh, SENP8 block-2)
O=c1[nH]c(/C=C/c2ccccc2Cl)nc2ccccc12	SENP6 block 77, SENP7 inh 94, SENP8 block-2 76 | SENP8 confirm inactive | SENP6 conf inactive | SENP7 confirm 60 | Casp3 SENP sel inactive | Luc interf inactive
C[C@@H]1CN([C@H](C)CO)C(=O)CCCn2nncc2CO[C@H]1CN(C)C(=O)c1ccncc1	none (no result: SENP6 block, SENP7 inh, SENP8 block-2)
[N-]=[N+]=NC(c1ccccc1)C(NC(=O)c1cc(C(F)(F)F)cc(C(F)(F)F)c1)c1ccccc1 (configuration not stated)	none (no result: SENP6 block, SENP7 inh, SENP8 block-2)
COC(=O)c1cccc(NC(=O)c2ccc(OC)c(Cl)c2)c1	none
CCCNC(=O)CCn1c(=S)oc2ccccc21	SENP6 block 58 | SENP8 confirm inactive | SENP6 conf inactive | SENP7 confirm inactive | Casp3 SENP sel inactive | Luc interf inactive
CCN(CC(=O)Nc1ccc(NC(C)=O)cc1)C(=O)c1cccc(N2C(=O)c3ccccc3C2=O)c1	none (no result: SENP6 block, SENP7 inh, SENP8 block-2)
NC(=O)c1c(-c2ccccc2)oc2ccc(O)cc12	none
O=C(O)c1cn(-c2ccc(F)cc2)c2cc(N3CCNCC3)c(F)cc2c1=O	none (no result: SENP6 block, SENP7 inh, SENP8 block-2)
O=C(O)c1ccc(-c2nc(-c3ccc(Cl)c(Cl)c3)cs2)cc1	SENP6 block 86, SENP7 inh 79, SENP8 block-2 74 | SENP8 confirm 90 | SENP6 conf 92 | SENP7 confirm 94 | Casp3 SENP sel 72 | Luc interf 68
CCC(=O)Nc1nc2ccc(S(C)(=O)=O)cc2s1	none
Cc1nnsc1C(=O)Nc1ccc(Cl)cc1	none
N/C(=N\OC(=O)c1ccc([N+](=O)[O-])cc1Cl)c1ccccn1	SENP6 block 96, SENP7 inh 95, SENP8 block-2 91 | SENP8 confirm 82 | SENP6 conf 96 | SENP7 confirm 102 | Casp3 SENP sel 97 | Luc interf inactive
